{"data": "Results collected from several papers", "target": "Activin receptor type-2B (ACVR2B, Homo sapiens, UniProt Q13705)", "note": "Lines come from different studies, so protocols differ."}
{"SMILES": "COc1cc(-c2cn(C3CCc4ccccc4N(CC(F)(F)F)C3=O)nn2)ccc1-n1ccc(C)n1 (centres unmarked)", "read-out": "binding", "method": "competition with immobilised ligand", "tested at": "1 µM", "remaining binding": "100%"}
{"SMILES": "N[C@@H]1CCN(c2nccc(-c3cnn4ncccc34)n2)C1", "read-out": "binding", "tested at": "1 µM", "remaining binding": "100%"}
{"SMILES": "O=C1CCc2cc(Nc3cc(OC4CCOCC4)c([N+](=O)[O-])cc3Cl)ccc2N1", "read-out": "cell-free assay", "method": "competition with immobilised ligand", "tested at": "1 µM", "remaining binding": "89%"}
{"SMILES": "O=C(NCCCN1CCOCC1)c1ccc(Nc2nccc(-c3cc4ccccc4s3)n2)cc1", "read-out": "binding", "method": "competition with immobilised ligand", "tested at": "1 µM", "remaining binding": "89%"}
{"SMILES": "COc1cnc(Nc2cccc(S(N)(=O)=O)c2)nc1N1CCN(c2ccccc2)C(=O)C1", "read-out": "binding", "method": "competition with immobilised ligand", "tested at": "1 µM", "remaining binding": "100%"}
{"SMILES": "O=C(c1ccc(Nc2ncc(Cl)c(-c3ccc(Cl)s3)n2)cc1)N1CCC(N2CCCC2)CC1", "read-out": "binding", "method": "competition with immobilised ligand", "tested at": "1 µM", "remaining binding": "77%"}
{"SMILES": "Cc1nc(C2CCN(C(=O)c3ccc(OC(F)(F)F)cc3N)CC2)c2ncc(N3CCN(C)CC3)cc2n1", "read-out": "cell-free assay", "method": "competition with immobilised ligand", "tested at": "1 µM", "remaining binding": "100%"}
{"SMILES": "FC(F)(F)Oc1cccc(-c2cnc3ccc(-c4ccncc4)nn23)c1", "read-out": "cell-free assay", "method": "competition with immobilised ligand", "tested at": "5 µM", "remaining binding": "46%"}
{"SMILES": "O=C(c1ccc(Nc2nccc(-c3cc4ccccc4s3)n2)cc1)N1CCC(N2CCCC2)CC1", "read-out": "binding", "method": "competition with immobilised ligand", "tested at": "1 µM", "remaining binding": "88%"}
{"SMILES": "Cc1cnn2ncc(-c3ccnc(N(C)C)n3)c2c1", "read-out": "binding", "method": "competition with immobilised ligand", "tested at": "1 µM", "remaining binding": "100%"}
{"SMILES": "O=C(Nc1cccnn1)N1CC(C/C=C/c2cncc(Oc3ccc(C(F)(F)F)cn3)n2)C1", "read-out": "cell-free assay", "method": "competition with immobilised ligand", "tested at": "1 µM", "remaining binding": "98%"}
{"SMILES": "C[C@@H]1CCN(c2nccc(-c3cnn4ncccc34)n2)C1", "read-out": "binding", "tested at": "1 µM", "remaining binding": "100%"}
{"SMILES": "O=C(Nc1c[nH]nc1C(=O)NC1CCNCC1)c1cc(F)cc(F)c1", "read-out": "binding", "method": "competition with immobilised ligand", "tested at": "1 µM", "remaining binding": "100%"}
{"SMILES": "CN(CCCC(F)(F)F)c1nccc(-c2cnn3ncccc23)n1", "read-out": "binding", "tested at": "1 µM", "remaining binding": "100%"}
{"SMILES": "Cc1cc(C)c(-n2ccn3nc(-c4cccnc4)cc23)cc1NC(=O)c1cc(C#N)cc(S(F)(F)(F)(F)F)c1", "read-out": "binding", "method": "competition with immobilised ligand", "tested at": "0.1 µM", "remaining binding": "88.7%"}
{"SMILES": "CNC(=O)[C@@H]1CC[C@@H](n2c(-c3ccc4cnccc4c3)nc3ccc(C(=O)NCc4cccc(C(N)=O)c4)cc32)C1", "read-out": "binding", "method": "competition with immobilised ligand", "tested at": "1 µM", "remaining binding": "100%"}
{"SMILES": "CN(C)c1ncc(F)c(-c2cnn3ncccc23)n1", "read-out": "binding", "method": "competition with immobilised ligand", "tested at": "1 µM", "remaining binding": "95%"}
{"SMILES": "Nc1ncc2c(n1)-c1c([nH]c3ccc(C#CC4CC4)cc13)CCCC2", "read-out": "binding", "method": "competition with immobilised ligand", "tested at": "1 µM", "remaining binding": "89%"}
{"SMILES": "c1cnn2ncc(-c3ccnc(N4CCC45COC5)n3)c2c1", "read-out": "binding", "tested at": "1 µM", "remaining binding": "90%"}
{"SMILES": "Cc1c[nH]c2nccc(Oc3c(F)cc(Nc4cc(Cl)nc(N)n4)cc3F)c12", "read-out": "cell-free assay", "method": "competition with immobilised ligand", "tested at": "0.1 µM", "remaining binding": "100%"}
